Assay results: PMC3322254 (Biochemical Pharmacology, 2012)

Tests used:
[1] = molecular target: A2AAR (Homo sapiens, UniProt P29274); test: FCM binding of MRS5449 to HEK cells expressing the A2AAR
In short: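 Stably transfected lines grew in DMEM/F12 (1:1) with 10% FBS, 2 mM L-glutamine and penicillin/streptomycin: A1AR CHO cells under 500 μg/ml hygromycin B, A2AAR HEK293 cells under 800 μg/ml G418. Cells were seeded about 400,000/well and grown 24 h at 37 °C, 5% CO2. At about 80% confluency the medium was refreshed and the fluorescent tracer added. Cells were then washed, detached with 0.2% EDTA and read by flow cytometry (488 nm excitation), with autofluorescence subtracted.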

[2] = molecular target: T1, hA3AR (Homo sapiens, UniProt P0DMS8); test: Fluorescent ligand binding
T1 sequence (P0DMS8 1-318): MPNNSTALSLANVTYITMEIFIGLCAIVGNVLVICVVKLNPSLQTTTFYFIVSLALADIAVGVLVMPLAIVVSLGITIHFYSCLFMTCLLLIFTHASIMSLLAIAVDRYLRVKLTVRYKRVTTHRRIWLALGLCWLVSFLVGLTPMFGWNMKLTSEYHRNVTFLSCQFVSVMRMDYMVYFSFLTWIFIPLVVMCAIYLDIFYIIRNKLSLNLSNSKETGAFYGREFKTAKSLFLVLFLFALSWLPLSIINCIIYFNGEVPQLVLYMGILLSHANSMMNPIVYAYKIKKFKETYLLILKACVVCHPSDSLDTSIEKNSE
In short: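 hA3AR-CHO cells were incubated in medium at 37 °C, 5% CO2. Preliminary screen: 1 h with conjugates at 1.5–20 μM or tracer at 10 nM. Saturation: tracer 2.5–250 nM for 1 h. Kinetics: 10 nM tracer, read from 5 min to 3 h, with dissociation started at 90 min by 10 μM non-fluorescent A3AR antagonist. Cells were EDTA-detached and read by flow cytometry; MFI was corrected for autofluorescence and converted to MESF using bead calibration.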

[3] = molecular target: T1, hA3AR; test: Radioligand membrane binding assay with [125I]I-AB-MECA
In short: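 Membranes came from CHO (hA1, hA3) or HEK293 (hA2A) cells, homogenized in 50 mM Tris-HCl pH 7.5 with 10 mM MgCl2, pelleted at 20,000 × g and stored at −80 °C with 3 units/ml adenosine deaminase. Protein was measured by Bradford. […] Ki values were obtained at each subtype.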

Sequence of A2AAR (P29274 whole entry): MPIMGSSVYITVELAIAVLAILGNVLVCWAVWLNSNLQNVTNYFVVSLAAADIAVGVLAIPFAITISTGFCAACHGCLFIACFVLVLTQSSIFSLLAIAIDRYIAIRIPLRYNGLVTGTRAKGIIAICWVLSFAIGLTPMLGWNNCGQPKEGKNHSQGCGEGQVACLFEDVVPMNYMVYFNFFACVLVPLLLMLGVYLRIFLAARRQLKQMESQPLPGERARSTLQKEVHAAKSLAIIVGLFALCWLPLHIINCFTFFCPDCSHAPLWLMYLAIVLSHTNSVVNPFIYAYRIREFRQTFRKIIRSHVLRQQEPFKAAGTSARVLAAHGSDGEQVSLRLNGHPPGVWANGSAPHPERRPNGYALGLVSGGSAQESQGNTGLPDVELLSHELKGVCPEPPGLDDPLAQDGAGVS

binding compared with the binding to the A3AR (expressed as 100%) [1]: 0.5%
Nonspecific binding, % of total binding ([2]; 10 nM MRS5449, in presence of 10 μM MRS1220 or 10 μM Cl-IB-MECA or in control CHO cells): less than 1%
fluorescence emission (MFI) of cell-bound ligand ([2]; preliminary FCM, 1 h, 37 °C, 1.5-20 μM for 1-6, 10 nM MRS5449): sufficiently high MFI
Ki ([3]; read-out: A3 Ki, CHO cells stably expressing hA3AR, agonist radioligand [125I]I-AB-MECA): 6.4 ± 2.5 nM
selectivity for the A3AR ([3]; versus hA1 and hA2AARs, from radioligand Ki values): over 10 fold
Structure (SMILES): N=c1ccc2c(-c3ccc(C(=O)NCCCCCCn4cc(CCCC(=O)Nc5nc6ccc(Cl)cc6c6nc(-c7ccco7)nn56)nn4)cc3C(=O)O)c3ccc(N)c(S(=O)(=O)O)c3oc-2c1S(=O)(=O)O [Compound 9, 2-(6-Amino-3-iminio-4,5-disulfonato-3H-xanthen-9-yl)-5-((6-(4-(4-((9-chloro-2-(furan-2-yl)-[1,2,4]triazolo[1,5-c]quinazolin-5-yl)amino)-4-oxobutyl)-1H-1,2,3-triazol-1-yl)hexyl)carbamoyl)benzoate]
